# From PubChem
# Lipid droplet – hepatic lipid droplet formation modulation | AML12 mouse hepatocytes, oleate lipid droplets, BODIPY imaging | inhibition, % at 6.5 µM | hit rate 0.4% among 240,000;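 active = lipid droplet intensity inhibited by at least 50%, with more than 500 cells counted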
#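 Assay system: AML12 mouse liver cells | Compound dosing: One dose, 6.5 µM compound | Read-out basis: Droplet intensity reduction, % inhibition | Measured by: Fluorescence imaging, 20x objective, two fields per well | Schedule: Overnight treatment with compound plus oleate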
# RGS4 act – potentiators or activators of RGS4 | HEK293 M3R/inducible RGS4, carbachol calcium flux Fluo4; hits give low values | B-score at 10 µM | hit rate 0.92% among 310,000;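 active = B-score of the integrated calcium signal more than 4 SD below the library mean, with starting fluorescence not abnormally high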;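 also: negative B-score means reduced calcium response which marks RGS4 activation or potentiation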
#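 Assay system: Inducible-RGS4 HEK293 cells carrying M3 receptor | Schedule: Compound preincubation 20 min at room temperature before agonist | Signal: Kinetic calcium fluorescence imaging with Fluo4-AM dye, 2 µM | Read-out basis: B score from integrated fluorescence ratio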
# MrgX1 PAM – human MrgX1 positive allosteric modulation, primary screen; Q96LB2; MrgX1-HEK293, Fluo-4 calcium flux, FDSS; hits give high values; B-score at 10 µM; hit rate 0.63% among 310,000;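 active = plate-corrected calcium response at least 3 library SD above typical, normal starting fluorescence, not activating the receptor alone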;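 also: compound read alongside a low EC10 to EC30 dose of BAM8-22 agonist; peak minus trough fluorescence over baseline measured at the second addition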
# Target sequence (Q96LB2 whole entry, looked up): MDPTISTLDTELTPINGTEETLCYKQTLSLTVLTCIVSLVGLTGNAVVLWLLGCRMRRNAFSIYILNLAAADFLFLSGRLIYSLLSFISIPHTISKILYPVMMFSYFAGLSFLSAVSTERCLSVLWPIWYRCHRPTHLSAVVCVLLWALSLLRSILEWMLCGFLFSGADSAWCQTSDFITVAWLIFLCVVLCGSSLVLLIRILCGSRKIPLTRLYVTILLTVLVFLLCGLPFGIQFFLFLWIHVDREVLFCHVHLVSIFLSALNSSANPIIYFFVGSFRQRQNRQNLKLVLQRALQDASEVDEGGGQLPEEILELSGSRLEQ
# MrgX1 antag – antagonists of human MrgX1 receptor; Q96LB2; MRGX1-HEK293 calcium flux, Fluo-4, BAM8-22 antagonism; hits give low values; B-score at 10 µM; hit rate 1.3% among 310,000; AID 588676;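 active = calcium-response B-score plate-corrected more than 3 library SD below zero, starting fluorescence within 5 deviations, no agonist response on first addition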;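 also: peak minus trough fluorescence over baseline after final BAM8-22 challenge near maximal dose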
# RGS4 inh – human RGS4 inhibition; hit rate 0.45% among 310,000; P49798; AID 463165; B-score at 10 µM; HEK293 M3R/RGS4 inducible, Fluo-4 calcium flux; hits give high values; triggered by carbachol at its EC20;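 active = B-score, a plate-corrected calcium signal, over three deviations above library mean, with baseline fluorescence within five deviations of library mean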;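 also: RGS4 expression induced by doxycycline in cells with stable M3 receptor; B-score is computed from the integrated fluorescence ratio over baseline after carbachol; higher B-score means a larger calcium signal and so more RGS4 inhibition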
# Target sequence (P49798 whole entry, looked up): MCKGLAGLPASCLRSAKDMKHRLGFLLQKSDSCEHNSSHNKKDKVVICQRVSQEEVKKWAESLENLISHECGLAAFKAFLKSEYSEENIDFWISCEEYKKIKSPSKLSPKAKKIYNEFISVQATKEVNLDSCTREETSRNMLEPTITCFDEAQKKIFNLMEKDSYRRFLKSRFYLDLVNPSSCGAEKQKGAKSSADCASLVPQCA
# MrgX1 agonist – activates human MrgX1 receptor signaling; Q96LB2; MrgX1-HEK293 cells, Fluo-4 calcium fluorescence, agonist mode; hits give high values; B-score at 10 µM; hit rate 0.44% among 310,000;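 active = calcium response B-score plate-corrected fluorescence ratio at least 3 library SD, with starting fluorescence B-score inside 5 SD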
#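 Material – MrgX1-expressing HEK293 cells · Input – 15,000 cells seeded per well · Dosing – compound as first of three additions · Times – overnight seeding, then 1 h dark dye loading · Measured by – kinetic Fluo-4 NW fluorescence of intracellular calcium · Read-out – B-scored fluorescence response ratio · Benchmarks – positive and negative control wells on each plate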
# RGS4 act valid – RGS4 activation, validation assay. shares compounds with RGS4 act. HEK293 M3R/RGS4 inducible, carbachol calcium flux Fluo4. inhibition, % at 10 µM. hit rate 89% among 1,100;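 active = inhibition above 3 SD of the buffer control wells, cut at about 41% in these data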;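 also: signal is the integrated peak-minus-minimum Fluo4 fluorescence over baseline ratio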
# RGS4 act ctr – RGS4 activator counter-screen hit in non-induced cells. shares compounds with RGS4 act. HEK293 M3R non-induced RGS4, Fluo4 calcium flux; after carbachol challenge at its EC90. inhibition, % at 10 µM. hit rate 82% among 1,100;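 active = inhibition exceeding 3 SD of buffer-only control wells, cut at about 26% in these data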;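 also: percent drop in integrated peak-minus-baseline over baseline Fluo4 ratio after carbachol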
# * marks the source's active call; other numbers are inactive results; i = inactive; · = no result given. Most compounds without a hit are left out; they make up all but 3.8% or so of the library.
SMILES,Lipid droplet,RGS4 act,MrgX1 PAM,MrgX1 antag,RGS4 inh,MrgX1 agonist,RGS4 act valid,RGS4 act ctr
Cc1ccc(C(=O)Nc2cccc(C(F)(F)F)c2)cc1NC(=O)c1csc(-c2ccncc2)n1,·,i,i,i,i,i,·,·
Cc1nc2scc(C)n2c(=O)c1S(=O)(=O)Nc1ccc(N2CCN(S(C)(=O)=O)CC2)cc1,-1.6,i,i,i,i,i,·,·
O=C(NCC1CCCO1)c1csc2c1CCCCC2 (configuration not stated),·,-9.13*,i,i,i,i,0.0,0.0
CCN(C1CCCCC1)S(=O)(=O)c1ccc(S(=O)(=O)N2CCN(CCC#N)CC2)cc1,0.1,-9.11*,i,i,i,i,90.5*,64.8*
CCCc1nc(SCC(=O)c2ccccc2)c2c(=O)n(C)c(=O)n(C)c2n1,-1.1,-7.81*,i,i,i,i,93.5*,91.3*
C#CC[N+]1(CC#Cc2ccccc2)CCCC1,·,i,i,i,i,i,·,·
Cc1ccc(/C=C2\SC(=S)N(c3cccnc3)C2=O)o1,-2.8,i,i,i,i,i,·,·
Cc1cc(C)cc(NC(=O)NCc2c(-c3ccccc3)noc2C)c1,-7.3,i,i,i,i,i,·,·
CCCc1ncc(C(O)(c2ccccc2)c2ccccc2)n1C,-0.5,-11.6*,i,i,i,i,93.0*,81.3*
O=C(NNC(=S)NC(=O)c1cccs1)c1ccc(O)cc1,-7.6,i,i,i,i,i,·,·
Clc1cccc(-c2nc(NCc3cccnc3)c3ccccc3n2)c1,·,i,i,i,i,i,·,·
N#Cc1ccc(-c2csc(NC(=O)c3ccc(S(=O)(=O)N4CCc5ccccc5C4)cc3)n2)cc1,5.6,i,i,i,i,i,·,·
NC(=O)C[N+]1(CC#CC(O)(c2ccccc2)c2ccccc2)CCCC1,-0.5,-12.2*,i,i,i,i,52.5*,0.0
Cc1cc(C)c(S(=O)(=O)Nc2ccc3c(c2)CCC3)c(C)c1,-2.4,-10.1*,i,i,i,i,91.5*,73.8*
CCC(=O)N1CCc2cc(S(=O)(=O)NCCC(=O)N3CCN(c4cccc(C)c4)C(C)C3)ccc21 (configuration not stated),-18.8,-8.62*,i,i,i,i,64.5*,83.8*
Cc1ccc(N(C(=O)Nc2ccccc2)C2=NCCC2)cc1,0.6,i,i,i,i,i,·,·
COc1ccc(Br)cc1C(C[N+](=O)[O-])c1c(N)n(C)c(=O)n(C)c1=O (configuration not stated),-14.7,i,i,i,i,i,·,·
CN(C)CCOC(=O)C1(c2ccccc2)CCCC1,·,-8.5*,i,i,i,i,92.0*,90.8*
CCOC(=O)c1sc(NC(=O)CSc2nnc(-c3ccco3)n2CC)c(C(=O)OCC)c1C,-6.8,-18.3*,i,i,i,i,92.0*,91.3*
COc1ccc(C(=O)NCCNc2nc3ccc(C)cc3cc2C#N)cc1OC,8.3,i,i,i,i,i,·,·
S=C(NCCSCc1ccc(Cl)c(Cl)c1)Nc1ccccc1,·,-8.29*,i,i,i,i,90.5*,70.8*
C#CCOCCOCCOCCNc1nc(N2CCN(C(=O)C(Cc3cc4ccccc4[nH]3)n3cc(C(N)Cc4ccc(O)cc4)nn3)CC2)nc(N2CCN(C(=O)C(Cc3cc4ccccc4[nH]3)n3cc(C(N)Cc4ccc(O)cc4)nn3)CC2)n1 (configuration not stated),-1.7,i,·,·,i,·,·,·
Nc1ncnc2c1ncn2[C@H]1C[C@H](O)[C@@H](COP(=O)(O)O)O1,22.9,i,i,i,i,i,·,·
COC(=O)c1ccccc1NC(=O)c1ccc(COc2cc(C)cc(C)c2)o1,-0.7,-8.11*,i,i,i,i,46.0*,0.0
Cc1cc(C)n(S(=O)(=O)c2ccc3ccccc3c2)n1,1.5,-7.92*,i,i,i,i,75.5*,83.8*
SMILES,Lipid droplet,RGS4 act,MrgX1 PAM,MrgX1 antag,RGS4 inh,MrgX1 agonist,RGS4 act valid,RGS4 act ctr
COc1cccc(/C=C/C(=O)OCC(=O)Nc2cccc(S(=O)(=O)N3CCOCC3)c2)c1OC,14.6,i,i,i,i,i,·,·
COc1ccc(CNC(=O)C(=O)NCC2OCCN2S(=O)(=O)c2ccc(OC)cc2)cc1 (configuration not stated),23.2,i,i,i,i,i,·,·
Cc1[nH]c(=O)c(C(=O)/C=C/c2ccccc2F)c2c1CCCC2,·,i,i,i,i,i,·,·
COC(=O)/C=C1/S/C(=N/NC(=O)c2ccc(Cl)cc2Cl)NC1=O,-5.1,i,i,i,i,i,·,·
O=C1CCc2ccc(OCCCCN3CCN(c4cccc(Cl)c4Cl)CC3)cc2N1,-4.2,-9.17*,i,i,i,i,79.0*,65.3*
COc1ccc(C)cc1NC(=O)CN1CCN(S(=O)(=O)c2ccc(Br)cc2)CC1,·,·,i,i,·,i,·,·
COc1ccc(C(=O)C2CCCN(C/C=C/c3ccccc3OC)C2)c(OC)c1 (configuration not stated),-4.0,-9.26*,i,i,i,i,87.5*,83.8*
Cc1ccc(OCC(=O)O/N=C(\N)Cc2ccc([N+](=O)[O-])cc2)cc1C,-0.4,-10.8*,i,i,i,i,0.0,0.0
N#Cc1cc2c(nc1SCc1ccccc1)CCCCC2,·,-9.82*,i,i,i,i,81.5*,83.8*
CCN1CCN(c2nc(-c3ccccc3)c3ccccc3n2)CC1,·,-8.64*,i,i,i,i,82.0*,39.8*
COc1ccc(-c2nc3ccccn3c2NCc2ccc3c(c2)OCO3)cc1,-28.3,-8.62*,i,i,i,i,60.5*,0.0
c1ccc(-c2nnc(N3CCN(c4ccccn4)CC3)c3ccccc23)cc1,6.5,-7.97*,i,i,i,i,91.5*,78.8*
CC1Cc2ccccc2N1C(=O)COC(=O)c1c2c(nc3ccccc13)CCCCC2 (configuration not stated),4.7,-8.99*,i,i,i,i,88.0*,83.8*
NC(=O)COC(=O)c1c2c(nc3ccccc13)CCCCC2,1.8,i,i,i,i,i,·,·
Cc1nc(-c2noc(-c3ccccc3Cl)n2)c(C(F)(F)F)o1,-3.5,-8.64*,i,i,i,i,0.0,0.0
Cc1ccc2nc(N3CCN(c4cccc(C)c4C)CC3)c3nnnn3c2c1,3.2,i,i,i,i,i,·,·
COc1ccc(NC2=NCC(Cc3ccc(Br)cc3)S2)cc1 (configuration not stated),-0.5,-8.85*,i,i,i,i,94.0*,82.8*
COc1ccc(CN2CCc3ccc(NC(=O)CCc4ccccc4OC)cc3C2)c(O)c1,-24.1,-9.28*,i,i,i,i,90.5*,71.3*
